Assay results from ChEMBL document CHEMBL1152806, “Discovery of a potent, selective, and orally efficacious pyrimidinooxazinyl bicyclooctaneacetic acid diacylglycerol acyltransferase-1 inhibitor” (J Med Chem, 2009).

Key:
[1] = Volume of distribution at steady state in rat at 1 to 3 mg/kg; type: ADME, organism-based; design: dose 1-3 mg/kg; conditions: in vivo, read-out: Vdss
[2] = Bioavailability in rat at 1 to 3 mg/kg; type: ADME, organism-based; conditions: in vivo
[3] = Volume of distribution at steady state in dog at 1 to 3 mg/kg; type: ADME, organism-based, Canis lupus familiaris; design: dose 1-3 mg/kg; conditions: in vivo, read-out: Vdss
[4] = Plasma clearance in dog at 1 to 3 mg/kg; type: ADME, organism-based, Canis lupus familiaris; design: dose 1-3 mg/kg
[5] = Half life in rat at 1 to 3 mg/kg, iv; type: ADME, organism-based; design: dose 1-3 mg/kg, route intravenous; conditions: in vivo
[6] = Half life in dog at 1 to 3 mg/kg, iv; type: ADME, organism-based, Canis lupus familiaris; design: dose 1-3 mg/kg, route intravenous; conditions: in vivo
[7] = target: T1, Diacylglycerol O-acyltransferase 2 (Homo sapiens) (UniProt Q96PD7); test: Inhibition of human DGAT2 at 10 uM by liquid scintillography
T1 sequence (whole entry): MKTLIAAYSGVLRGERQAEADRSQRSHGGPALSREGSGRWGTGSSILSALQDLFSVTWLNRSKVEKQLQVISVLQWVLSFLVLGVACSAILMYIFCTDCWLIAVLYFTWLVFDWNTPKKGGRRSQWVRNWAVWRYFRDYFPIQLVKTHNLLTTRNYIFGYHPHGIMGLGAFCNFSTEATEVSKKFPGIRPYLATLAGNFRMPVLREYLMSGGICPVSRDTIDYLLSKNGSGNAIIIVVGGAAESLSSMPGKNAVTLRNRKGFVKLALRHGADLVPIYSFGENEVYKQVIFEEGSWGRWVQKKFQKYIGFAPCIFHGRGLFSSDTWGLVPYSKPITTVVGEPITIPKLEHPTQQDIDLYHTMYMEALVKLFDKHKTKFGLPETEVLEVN

[8] = Half life in dog at 1 to 3 mg/kg, po; type: ADME, organism-based, Canis lupus familiaris; design: dose 1-3 mg/kg, route oral; conditions: in vivo
[9] = Plasma clearance in rat at 1 to 3 mg/kg; type: ADME, organism-based; design: dose 1-3 mg/kg
HuTu80 = test: Inhibition of triacylglycerol synthesis in human HuTu 80 cells after 30 mins; type: functional, cell-based; conditions: HuTu80, 0.5 h
Outline: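 Confluent HuTu 80 cells in serum-free medium, preincubated 30 min with compound (0.1% DMSO final). Then given 0.12 mM sodium oleate plus 1 µCi/mL 14C-oleate complexed to 0.03 mM BSA. Cells solubilized in SDS and lipids extracted; 14C in triacylglycerol measured by normal-phase HPLC with radio-flow detection. Lowry protein determined.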

[10] = target: T2, Diacylglycerol O-acyltransferase 1 (Rattus norvegicus, UniProt Q9ERM3); test: Inhibition of rat microsomal DGAT1 by liquid scintillography
T2 sequence (Q9ERM3 whole entry): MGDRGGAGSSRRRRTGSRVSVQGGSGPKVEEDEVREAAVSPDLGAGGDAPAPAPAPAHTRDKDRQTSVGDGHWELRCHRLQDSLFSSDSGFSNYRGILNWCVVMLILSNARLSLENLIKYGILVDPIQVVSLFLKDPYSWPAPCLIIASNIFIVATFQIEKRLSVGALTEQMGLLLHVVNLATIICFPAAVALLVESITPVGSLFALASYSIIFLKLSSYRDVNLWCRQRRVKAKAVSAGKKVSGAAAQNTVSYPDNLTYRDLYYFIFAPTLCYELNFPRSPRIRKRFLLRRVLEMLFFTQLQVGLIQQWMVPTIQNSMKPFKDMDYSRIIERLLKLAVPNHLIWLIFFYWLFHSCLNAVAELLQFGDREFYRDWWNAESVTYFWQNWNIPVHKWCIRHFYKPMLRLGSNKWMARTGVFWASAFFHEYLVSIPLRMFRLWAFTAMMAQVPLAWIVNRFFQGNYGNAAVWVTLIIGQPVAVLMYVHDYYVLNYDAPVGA

[11] = Half life in rat at 1 to 3 mg/kg, po; type: ADME, organism-based; design: dose 1-3 mg/kg, route oral; conditions: in vivo
[12] = Bioavailability in dog at 1 to 3 mg/kg; type: ADME, organism-based, Canis lupus familiaris; conditions: in vivo

- Vd [1]: 0.69 L/kg
- bioavailability [2]: > 100%
- Vd [3]: 2 L/kg
- clearance [4]: 12 mL/min/kg
- half-life [5]: 3 h
- half-life [6]: 3.9 h
- inhibition [7]: 3.7%
- half-life [8]: 2.8 h
- clearance [9]: 5.2 mL/min/kg
- IC50 (HuTu80): 0.004 µM
- IC50 [10]: 0.019 µM
- half-life [11]: 5.6 h
- bioavailability [12]: > 100%
Compound: CC1(C)Oc2ncnc(N)c2N=C1c1ccc([C@H]2CC[C@H](CC(=O)O)CC2)cc1
